IDH1 R132H inh = inhibitors of IDH1 R132H reductase, primary screen, biochemical, plate reader, single point. AID 624101, 2012. diaphorase/resazurin fluorescence, 60 min. inhibition, % at 10 µM. Isocitrate dehydrogenase [NADP] cytoplasmic (Homo sapiens), O75874. actives 0.18% (n = 70,000); in the data active means inhibition above about 34%
Target sequence (O75874 whole entry R132H): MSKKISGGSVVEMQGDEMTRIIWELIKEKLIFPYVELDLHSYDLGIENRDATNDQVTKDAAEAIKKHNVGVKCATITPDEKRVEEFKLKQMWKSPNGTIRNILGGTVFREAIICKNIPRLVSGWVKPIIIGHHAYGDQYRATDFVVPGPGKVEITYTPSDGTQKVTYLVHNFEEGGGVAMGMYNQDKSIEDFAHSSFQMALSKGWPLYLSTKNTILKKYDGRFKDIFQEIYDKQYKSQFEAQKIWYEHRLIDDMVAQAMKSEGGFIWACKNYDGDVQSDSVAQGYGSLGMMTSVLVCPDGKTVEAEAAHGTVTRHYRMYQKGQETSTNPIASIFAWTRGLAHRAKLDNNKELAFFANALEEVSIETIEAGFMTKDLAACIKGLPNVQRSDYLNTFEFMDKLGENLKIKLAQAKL
T cruzi growth = T. cruzi intracellular proliferation inhibitors, primary screen, cell-based, beta-gal Tulahuen parasites, NIH3T3 host, luminescence | T. cruzi beta-gal in NIH3T3, GalScreen luminescence, 90 h | inhibition, % at 8.34 µM | actives 5.9% (n = 77,000);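 active means mean inhibition above about 93%, with at least 55% of replicates each passing it, limit read from the data, passing the limit was not always enough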
Pf Dd2 inh = P. falciparum Dd2 growth inhibitors, primary screen, SYBR Green fluorescence, single dose replicates. 72 h; stronger effect = lower value. activity change, % at 10 µM. actives 2.3% (n = 94,000). AID 1159554, 2015; in the data active means activity change below about -80%
KDM4C inh = inhibitors of GASC-1 (KDM4C) histone demethylase, primary screen, biochemical, single concentration HTS; GST-KDM4C 2-372, H3K9me3 peptide, LANCE TR-FRET; inhibition, % at 12.5 µM; actives 0.15% (n = 96,000); AID 720574, 2013;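 active means mean replicate inhibition above about 25%, with at least 55% of replicates also reaching it, limit read from the data, passing the limit was not always enough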
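Material: N-terminal GST-fused human GASC-1 (KDM4C) fragment, residues 2-372. Input: 10 nM enzyme. Incubation: enzyme reaction 30 min, then detection 60 min, both room temperature. Doses: one test concentration per compound. Read-out basis: inhibition from TR-FRET ratio decrease. Detection: LANCE TR-FRET, excitation 340 nm, emissions 618 and 671 nm.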
Large screens that a line does not name were inactive; ! = a repeat was not active. The list is not random: actives were taken first. Their share in the collection is about 5.9%.

C[C@@H]1CN([C@@H](C)CO)S(=O)(=O)c2ccc(-c3ccc(C(=O)N(C)C)cc3)cc2O[C@H]1CN(C)Cc1ccc2c(c1)OCO2	Pf Dd2 inh -84 (no result: IDH1 R132H inh, T cruzi growth)
C[C@@H]1CN([C@H](C)CO)C(=O)c2cc(C#Cc3ccccc3F)cnc2O[C@H]1CN(C)C(=O)c1ccc2c(c1)OCO2	Pf Dd2 inh -86.3
CO[C@@H]1CN(C)C(=O)c2ccc(NC(=O)Nc3ccc(C(F)(F)F)cc3)cc2OC[C@@H](C)NC[C@@H]1C	Pf Dd2 inh -83.3 (no result: IDH1 R132H inh, T cruzi growth)
COCC(=O)N(C)C[C@@H]1Oc2cc(C#Cc3ccccc3)ccc2S(=O)(=O)N([C@H](C)CO)C[C@@H]1C	Pf Dd2 inh -82
Cc1c(NC(=O)C(C)Oc2ccc(Cl)cc2Cl)cccc1-c1nc2ccccc2o1 (stereo not given)	none (no result: T cruzi growth, Pf Dd2 inh, KDM4C inh)
C[C@H](CO)N1C[C@H](C)[C@@H](CN(C)S(=O)(=O)c2ccc(C(F)(F)F)cc2)OCc2ccccc2-c2c(n(C)c3ccccc23)C1=O	Pf Dd2 inh -90 (no result: IDH1 R132H inh, T cruzi growth)
Cc1ccccc1NS(=O)(=O)c1ccc(Cl)c(C(=O)Nc2ccccc2C(=O)O)c1	none (no result: T cruzi growth, Pf Dd2 inh, KDM4C inh)
COc1ccccc1C#Cc1ccc2c(c1)O[C@@H](CN(C)Cc1cccnc1)[C@@H](C)CN([C@H](C)CO)S2(=O)=O	none (no result: IDH1 R132H inh, T cruzi growth)
C[C@@H]1CN([C@H](C)CO)C(=O)c2cc(NC(=O)c3ccccc3)ccc2O[C@@H](C)CCCCO[C@@H]1CN(C)Cc1ccncc1	none
N#Cc1cccc(-c2ccc([C@H]3[C@H](CO)N4CCCCN(S(=O)(=O)c5ccccc5)C[C@@H]34)cc2)c1	none (no result: IDH1 R132H inh)
O=C(CCCCCC(=O)N/N=C/C1=CCCCC1)NO	none (no result: T cruzi growth, Pf Dd2 inh, KDM4C inh)
C[C@@H]1CCCCO[C@@H](CN(C)C(=O)Nc2ccc(F)cc2)[C@H](C)CN([C@H](C)CO)C(=O)c2cc(NS(=O)(=O)c3cccs3)ccc2O1	Pf Dd2 inh -85.9
C[C@@H]1CCCCO[C@@H](CN(C)C(=O)Nc2cccc3ccccc23)[C@H](C)CN([C@H](C)CO)C(=O)c2cc(NC(=O)Nc3ccccc3)ccc2O1	none (no result: IDH1 R132H inh)
O=C(CSC1CC(=O)N(c2ccc(OC(F)(F)F)cc2)C1=O)Nc1ccc(Cl)cc1 (stereo not given)	none (no result: T cruzi growth, Pf Dd2 inh, KDM4C inh)
COc1ccc(S(=O)(=O)Nc2ccc3c(c2)C(=O)N([C@H](C)CO)C[C@@H](C)[C@H](CN(C)Cc2ccc(Cl)c(Cl)c2)OCCCC[C@@H](C)O3)cc1	Pf Dd2 inh -91 (no result: IDH1 R132H inh)
COc1ccc2c3c(n(C)c2c1)[C@H](CO)N(C(=O)Nc1ccc(F)cc1)CC31CCN(S(=O)(=O)c2cccs2)CC1	Pf Dd2 inh -85.6 (no result: IDH1 R132H inh, T cruzi growth)
COc1cccc(CN2C[C@@H]3N[C@H](C2)C3c2ccc(-c3ccncc3)cc2)c1 (stereo not given in full)	Pf Dd2 inh -88.9! (no result: IDH1 R132H inh, T cruzi growth)
CCCC#Cc1ccc2c(c1)O[C@@H](CN(C)C(=O)NCCC)[C@H](C)CN([C@H](C)CO)S2(=O)=O	none
C[C@@H]1CN([C@@H](C)CO)C(=O)c2cccc(NC(=O)C3CC3)c2O[C@H]1CN(C)Cc1ccc(-c2ccccc2)cc1	Pf Dd2 inh -89 (no result: IDH1 R132H inh)
COc1ccc(S(=O)(=O)N(C)C[C@@H]2OCCCC[C@@H](C)Oc3ccc(NS(=O)(=O)c4ccc(Cl)cc4)cc3C(=O)N([C@H](C)CO)C[C@H]2C)cc1	none (no result: IDH1 R132H inh, T cruzi growth, KDM4C inh)
CC1=C(C(=O)Nc2ccc(Cl)cc2)C(c2cccc(F)c2)n2nc(CCCO)nc2N1 (stereo not given)	none (no result: T cruzi growth, Pf Dd2 inh, KDM4C inh)
COc1ccccc1C#Cc1ccc2c(c1)O[C@@H](CN(C)Cc1cccnc1)[C@@H](C)CN([C@@H](C)CO)S2(=O)=O	none (no result: T cruzi growth)
O=C(C[C@@H]1C[C@H]2c3cc(NC(=O)CC4CC4)ccc3O[C@H]2[C@@H](CO)O1)NCc1cccnc1	none
O=C(COc1ccc(S(=O)(=O)N2CCCC2)cc1Cl)Nc1ccc2c(c1)OCCO2	none (no result: T cruzi growth, Pf Dd2 inh, KDM4C inh)
CCCNC(=O)N1CC2(CN(C(=O)C3CCC3)C2)c2c([nH]c3cc(OC)ccc23)[C@H]1CO	Pf Dd2 inh -85 (no result: IDH1 R132H inh, T cruzi growth)
COc1ccc(NC(=O)COc2ccc(Br)cc2C)c([N+](=O)[O-])c1	none (no result: T cruzi growth, Pf Dd2 inh, KDM4C inh)
CO[C@@H]1CN(C)C(=O)c2ccc(NC(=O)Nc3ccc(C(F)(F)F)cc3)cc2OC[C@H](C)NC[C@H]1C	Pf Dd2 inh -94.5
COc1ccc(S(=O)(=O)Nc2ccc3c(c2)C(=O)N([C@H](C)CO)C[C@H](C)[C@@H](CN(C)Cc2ccc(Cl)c(Cl)c2)OCCCC[C@@H](C)O3)cc1	Pf Dd2 inh -90 (no result: T cruzi growth)
COc1ccc2c3c(n(C)c2c1)[C@H](CO)N(C(=O)Nc1ccc(F)cc1)CC31CCN(S(=O)(=O)c2cccc(F)c2)CC1	Pf Dd2 inh -88.0 (no result: IDH1 R132H inh, T cruzi growth)
O=C(Nc1cccc(F)c1)N1CCCCN2[C@H](CO)[C@@H](c3ccc(-c4ccccc4F)cc3)[C@@H]2C1	none (no result: IDH1 R132H inh)
C[C@H](CO)N1C[C@H](C)[C@H](CN(C)Cc2ccc(C(=O)Nc3ccccc3N)cc2)Oc2ccc(NC(=O)Nc3ccc(C(F)(F)F)cc3)cc2C1=O	Pf Dd2 inh -80 (no result: T cruzi growth)
C[C@@H]1CCCCO[C@@H](CN(C)Cc2ccc(C(F)(F)F)cc2)[C@H](C)CN([C@H](C)CO)C(=O)c2cc(NC(=O)Nc3ccc4c(c3)OCO4)ccc2O1	none (no result: IDH1 R132H inh)
COc1ccc(S(=O)(=O)Nc2ccc3c(c2)C(=O)N([C@@H](C)CO)C[C@H](C)[C@@H](CN(C)C(=O)NC2CCCCC2)OCCCC[C@@H](C)O3)cc1	Pf Dd2 inh -87 (no result: IDH1 R132H inh)
CCCc1cn(CC[C@H]2CC[C@@H](NS(=O)(=O)c3ccc(-c4ccccc4)cc3)[C@@H](CO)O2)nn1	Pf Dd2 inh -94
C[C@@H]1CN([C@@H](C)CO)C(=O)c2c(c3ccccc3n2C)-c2ccccc2CO[C@@H]1CN(C)S(=O)(=O)c1ccc(C(F)(F)F)cc1	Pf Dd2 inh -89 (no result: IDH1 R132H inh, T cruzi growth)
COc1ccccc1NC(=O)c1sc2ncn(CC(=O)Nc3ccccc3C)c(=O)c2c1C	none (no result: T cruzi growth, Pf Dd2 inh, KDM4C inh)
Cc1noc(C)c1S(=O)(=O)N(C)C[C@H]1OCCCC[C@@H](C)Oc2ccc(NC(=O)Nc3ccc(C(F)(F)F)cc3)cc2C(=O)N([C@@H](C)CO)C[C@H]1C	T cruzi growth 96.9 (no result: IDH1 R132H inh)
C[C@@H]1CN([C@@H](C)CO)C(=O)c2cc(NC(=O)Nc3ccc(F)cc3)ccc2O[C@@H]1CN(C)Cc1ccc(C(=O)Nc2ccccc2N)cc1	Pf Dd2 inh -84 (no result: T cruzi growth)
C/C=C1\C(O[C@@H]2O[C@H](CO)[C@@H](O)[C@H](O)[C@H]2O)OC=C(C(=O)OC)C1CC(=O)OC[C@@H]1[C@H](C)[C@@H](OC(=O)CC2C(C(=O)OC)=COC(O[C@@H]3O[C@H](CO)[C@@H](O)[C@H](O)[C@H]3O)/C2=C\C)C[C@H]1C(CO)CO (stereo not given in full)	none (no result: T cruzi growth, Pf Dd2 inh, KDM4C inh)
COc1ccc(C#Cc2ccc3c(c2)O[C@H](CN(C)S(=O)(=O)c2ccccc2F)[C@@H](C)CN([C@@H](C)CO)S3(=O)=O)cc1	Pf Dd2 inh -86 (no result: T cruzi growth)
Cc1ccc(-c2nnc(SCC(=O)Nc3c(C)cc(C)cc3C)o2)cc1	none (no result: T cruzi growth, Pf Dd2 inh, KDM4C inh)
Cc1ccc(S(=O)(=O)N(C)C[C@@H]2Oc3ccc(NC(=O)CCCCCC(=O)Nc4ccccc4N)cc3C(=O)N([C@@H](C)CO)C[C@@H]2C)cc1	Pf Dd2 inh -89 (no result: T cruzi growth)
Cc1noc(C)c1S(=O)(=O)Nc1ccc2c(c1)C(=O)N([C@@H](C)CO)C[C@@H](C)[C@H](CN(C)S(=O)(=O)c1ccc(Cl)cc1)OCCCC[C@@H](C)O2	none (no result: IDH1 R132H inh)
CCCC#Cc1ccc([C@H]2[C@@H](C#N)N(C(=O)C3CCC3)[C@H]2CO)cc1	none (no result: IDH1 R132H inh)
Cc1c(NC(=S)NC(=O)COc2ccccc2)cccc1-c1nc2ccccc2s1	none (no result: T cruzi growth, Pf Dd2 inh, KDM4C inh)
C[C@H](CO)N1C[C@H](C)[C@H](CN(C)S(=O)(=O)c2ccc(C(F)(F)F)cc2)OCc2ccccc2-c2c(n(C)c3ccccc23)C1=O	Pf Dd2 inh -94 (no result: IDH1 R132H inh, T cruzi growth)
